Measurements gathered from unrelated publications.
Cell line: A549
Read-out: cell growth or viability

Compound	test	setting	measurement	value
CCOC(=O)CCn1cc(C(=O)c2ccc(F)cc2)c2cc(-c3ccc(N4CCN(C(=O)OC(C)(C)C)CC4)nc3)cnc21	MTT	10 µM, 48 h	viability	90.2%
N#Cc1ccc(CN2C(=O)/C(=N\NC(=O)c3cc4ccccc4[nH]3)c3ccccc32)cc1		30 µM	inhibition	94.6%
O=C(c1ccc(F)cc1)c1c[nH]c2ncc(-c3ccc(N4CCNCC4)nc3)cc12	MTT	10 µM, 48 h	viability	94.7%
C[C@]12CC[C@H](O)C[C@H]1CC[C@@H]1[C@@H]2C[C@@H](O)[C@]2(C)[C@@H](C3=CC(=O)OC3)CC[C@]12O	MTT	5 µM, 24 h	inhibition	72.3%
O=C(N/N=C1\C(=O)N(Cc2ccc(Cl)cc2)c2ccccc21)c1cc2ccccc2[nH]1		30 µM	inhibition	96.9%
COc1ccc(C(=O)c2c[nH]c3ncc(-c4ccc(N5CCN(C(=O)OC(C)(C)C)CC5)nc4)cc23)cc1	MTT	10 µM, 48 h	viability	88.1%
N.N.[Cl][Pt][Cl]	SRB	72 h	EC50	4.5 µM
O=C(c1ccc(F)cc1)c1c[nH]c2ncc(-c3ccnc(N4CCNCC4)c3)cc12	MTT	10 µM, 48 h	viability	101%
Cc1c(Cc2cccc(N(C)S(=O)(=O)CCCNCCCC(=O)N3CCN(c4ccc(Nc5c(C(N)=O)cnc6ccc(-c7cnc8ccccc8c7)cc56)cc4C(F)(F)F)CC3)c2)c(=O)oc2cc(OC(=O)N(C)C)ccc12	CCK-8		GI50	4.66 µM
O=C(N/N=C1\C(=O)N(Cc2ccccc2)c2ccc(Cl)cc21)c1cc2ccccc2[nH]1		30 µM	inhibition	99.7%
COc1cc([C@@H]2c3cc4c(cc3[C@H](O)[C@H]3COC(=O)[C@H]23)OCO4)cc(OC)c1OC	MTT	72 h	EC50	0.024 µM
CS(=O)(=O)N1CCN(c2ccc(-c3cnc4[nH]cc(C(=O)c5ccc(F)cc5)c4c3)cn2)CC1	MTT	10 µM, 48 h	viability	97.3%
N.N.[Cl][Pt][Cl]	MTT		GI50	14.3 µM
CC[C@@]1(OC(=O)[C@@H]2CCCN2)C(=O)OCc2c1cc1n(c2=O)Cc2cc3cc4c(cc3nc2-1)OCO4	MTT		IC50	0.031 µM
O=C(N/N=C1\C(=O)N(Cc2ccccc2)c2ccccc21)c1cc2ccccc2[nH]1		30 µM	inhibition	98.4%
CN1C[C@H](C(=O)N[C@]2(C)O[C@@]3(O)[C@@H]4CCCN4C(=O)[C@H](Cc4ccccc4)N3C2=O)C=C2c3cccc4[nH]cc(c34)C[C@H]21	MTT	72 h	EC50	13 µM
CC(=O)O[C@H]1C[C@H](O[C@H]2[C@@H](O)C[C@H](O[C@H]3[C@@H](O)C[C@H](O[C@H]4CC[C@@]5(C)[C@H](CC[C@@H]6[C@@H]5C[C@@H](O)[C@]5(C)[C@@H](C7=CC(=O)OC7)CC[C@]65O)C4)O[C@@H]3C)O[C@@H]2C)O[C@H](C)[C@H]1O	MTT	5 µM, 24 h	inhibition	73.9%
O=C(N/N=C1\C(=O)N(Cc2ccccc2)c2ccc(Br)cc21)c1cc2ccccc2[nH]1		30 µM	inhibition	96.1%
